Results reported in publication PMC6511231 (Cell reports, 2018).
Entries after “also recorded” stand apart in the source; their conditions may differ.

Key:
[1] = target: TUT4 (Mus musculus, UniProt B2RX14); assay: Uridylation assay without LIN28; type: biochemical
[2] = Cellular toxicity; type: cell-based; conditions: high micromolar concentrations
[3] = tested on: DKO+A mESCs; assay: qPCR of let-7 species in DKO+A mESCs; type: cell-based, mouse; conditions: 100 μM, 48 hr, LIF/2i culture, vs vehicle
How it was run: (§1)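 K562 leukaemia cells, or DKO+A mESCs (Lin28a/Lin28b double-knockout re-expressing wild-type LIN28A, in LIF/2i), were treated 48 hr with 100 μM test compound or vehicle. Total RNA was isolated with TRIzol and cDNA made with the miScript system. Mature and precursor microRNAs were quantified with specific primer assays relative to U6; n = 6 over two independent experiments.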

[4] = target: T1, mouse LIN28Δ, mouse TUT4 and pre-let-7g (Mus musculus, UniProt Q8K3Y3); assay: LIN28-mediated let-7 oligouridylation assay; type: biochemical; conditions: 40 μM compound, 37°C, denaturing PAGE
T1 sequence (Q8K3Y3 16-184): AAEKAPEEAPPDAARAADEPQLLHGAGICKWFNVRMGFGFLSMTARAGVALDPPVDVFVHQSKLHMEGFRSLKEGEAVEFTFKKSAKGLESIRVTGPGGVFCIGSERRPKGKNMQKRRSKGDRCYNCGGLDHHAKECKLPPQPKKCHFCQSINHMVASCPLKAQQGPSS
T1 sequence (B2RX14 230-1424 partner): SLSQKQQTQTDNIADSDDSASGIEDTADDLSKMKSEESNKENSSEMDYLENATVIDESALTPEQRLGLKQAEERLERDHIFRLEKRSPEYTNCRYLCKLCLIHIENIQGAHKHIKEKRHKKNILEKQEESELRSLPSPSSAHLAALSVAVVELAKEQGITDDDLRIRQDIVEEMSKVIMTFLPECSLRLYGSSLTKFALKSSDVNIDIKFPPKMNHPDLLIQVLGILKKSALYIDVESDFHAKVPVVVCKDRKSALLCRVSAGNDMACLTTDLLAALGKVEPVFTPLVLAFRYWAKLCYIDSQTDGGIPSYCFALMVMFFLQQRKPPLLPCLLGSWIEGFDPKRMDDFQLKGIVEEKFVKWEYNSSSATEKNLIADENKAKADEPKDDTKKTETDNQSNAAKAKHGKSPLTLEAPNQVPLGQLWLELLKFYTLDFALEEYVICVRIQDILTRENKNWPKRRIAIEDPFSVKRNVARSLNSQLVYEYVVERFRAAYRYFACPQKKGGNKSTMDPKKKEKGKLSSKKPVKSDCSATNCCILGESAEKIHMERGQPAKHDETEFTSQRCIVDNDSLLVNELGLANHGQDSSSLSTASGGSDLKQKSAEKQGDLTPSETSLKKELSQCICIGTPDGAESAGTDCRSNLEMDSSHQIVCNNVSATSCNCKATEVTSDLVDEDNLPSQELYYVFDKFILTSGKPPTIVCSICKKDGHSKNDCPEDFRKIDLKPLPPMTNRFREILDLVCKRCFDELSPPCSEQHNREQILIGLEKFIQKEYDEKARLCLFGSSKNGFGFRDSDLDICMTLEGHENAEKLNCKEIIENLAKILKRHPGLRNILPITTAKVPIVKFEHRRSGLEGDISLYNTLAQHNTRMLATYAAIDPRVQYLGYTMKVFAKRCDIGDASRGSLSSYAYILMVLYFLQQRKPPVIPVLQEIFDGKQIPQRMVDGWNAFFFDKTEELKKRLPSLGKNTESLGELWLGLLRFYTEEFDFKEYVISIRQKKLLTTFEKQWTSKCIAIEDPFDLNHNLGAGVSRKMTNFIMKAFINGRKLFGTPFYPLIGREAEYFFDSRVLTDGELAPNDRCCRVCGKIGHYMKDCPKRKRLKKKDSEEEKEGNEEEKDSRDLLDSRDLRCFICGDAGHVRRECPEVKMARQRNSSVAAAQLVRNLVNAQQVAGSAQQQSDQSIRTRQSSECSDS
How it was run: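 Mouse LIN28A, mouse TUT4 (230–1424) and in vitro-transcribed, T4 PNK-radiolabelled pre-let-7g were incubated with test compound (40 μM screen; 80 μM follow-up) for 40 min at 37°C. Buffer: 20 mM Tris 7.5, 5% glycerol, 6 mM MgCl2, 6 mM DTT, 50 μM ZnCl2, 40 mM KCl, 200 μM UTP. Reactions were stopped with EDTA/SDS/proteinase K (50°C, 30 min) and run on denaturing PAGE. RNA and DMSO served as controls.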

[5] = target: human LIN28ΔF73A (Homo sapiens, UniProt Q9H9Z2, F73A); assay: Competition / dose-response fluorescence polarization assay with LIN28ΔF73A; type: binding; conditions: preE-let-7f, preE-let-7a, preE-let-7d, preE-let-7g
How it was run: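 Recombinant human LIN28ΔF73A (150 nM in the screening master mix; set at the FP-titration Kd for competition) was mixed with 2 nM FAM-labelled preE-let-7 probe (let-7f, -7a, -7d or -7g) in buffer M (100 mM NaCl, 20 mM Tris-HCl pH 7.0, 5 mM MgCl2, 10% glycerol, 5 mM DTT, 0.1% NP-40). Test compound was dispensed at 12 concentrations, 50 μM–20 nM. IC50 came from a 1:1 inhibition fit; each assay was run at least twice.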

[6] = target: human LIN28Δ (Homo sapiens, UniProt Q9H9Z2); assay: Saturation transfer difference spectroscopy, LIN28Δ; type: binding; conditions: 100 μM compound, 5 μM LIN28
How it was run: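 Protein was dialysed overnight into 20 mM Bis-Tris pH 6.0, 100 mM NaCl, 10% v/v glycerol-d8, 5 mM DTT and D2O. Test compound was dissolved in DMSO-d6. Samples held 100 μM compound and 5 μM protein in dialysis buffer. STD spectra were collected at 700 MHz, irradiating the macromolecule only at −2 ppm, with a 2 s transfer delay.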

[7] = target: human LIN28Δ:preE-let-7f complex (Homo sapiens, UniProt Q9H9Z2); assay: Differential scanning fluorimetry; type: binding; conditions: SYPRO Orange; 63°C without compound
[8] = tested on: K562 leukemia cells; assay: qPCR of microRNA species in K562 cells; type: cell-based, human; conditions: 100 μM, 48 hr
How it was run: as §1

[9] = tested on: HeLaLIN28A; assay: let-7-sensitive dual luciferase reporter assay, HeLaLIN28A; type: cell-based, human; conditions: LI71 50–100 μM, 48 hr
How it was run: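 A HeLa clone stably expressing low-level FLAG-LIN28A plus the 8×let-7 Renilla/firefly dual-luciferase sensor was treated 48 hr with vehicle (DMSO) or test compound at the indicated concentrations. Dual luciferase activity was then assayed, with firefly as internal control. Runs used 3 or 5 biological replicates; Student's t test against vehicle.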

[10] = Solubility in solution; type: physicochemical; conditions: water / solution
[11] = target: mouse LIN28Δ:preE-let-7d complex (Mus musculus, UniProt Q8K3Y3); assay: HSQC spectroscopy; type: binding; conditions: 15N-labeled mouse LIN28Δ with unlabeled preE-let-7d

human LIN28Δ:preE-let-7f complex, sequence (Q9H9Z2 16-187, stated change not applied, one chain of several): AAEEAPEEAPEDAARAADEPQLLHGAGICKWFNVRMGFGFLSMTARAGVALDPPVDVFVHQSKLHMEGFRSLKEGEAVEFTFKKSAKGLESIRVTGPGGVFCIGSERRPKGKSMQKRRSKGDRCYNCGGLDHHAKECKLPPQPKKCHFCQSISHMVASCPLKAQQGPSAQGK
human LIN28Δ, sequence (Q9H9Z2 16-187, stated change not applied): as the sequence (Q9H9Z2 16-187, stated change not applied, one chain of several) above
human LIN28ΔF73A, sequence (Q9H9Z2 16-187 F73A): as the sequence (Q9H9Z2 16-187, stated change not applied, one chain of several) above, with F58A counted along it

Inhibition of LIN28-mediated oligouridylation [4]: completely inhibited | IC50s with four let-7 pre-elements [5]: all within the low micromolar range | Melting temperature of LIN28Δ:preE-let-7f complex with compound [7]: 60 °C
Compound: CCOc1cccc2c1N[C@@H](c1ccc(C(=O)O)cc1)[C@H]1CC=C[C@@H]21 [LI71]
Catalytic activity of TUT4 when LIN28 is not present [1]: does not abolish catalytic activity of TUT4 | Cellular toxicity [2]: low cellular toxicity | Mature let-7 species [3]: increased levels of mature let-7 species | Saturation transfer difference peaks [6]: saturation transfer difference peaks of LI71 occur | let-7 precursor species [8]: not correlated with increased levels of let-7 precursor species | miR-16 (non-LIN28-regulated microRNA) [8]: small but significant effect | miR-93, miR-99a and miR-151 (non-LIN28-regulated microRNAs) [8]: did not observe significant effects | Mature let-7 species ([8]; vs DMSO): significant increase in several let-7 species | Relative Renilla luciferase activity [9]: significantly reduce the relative Renilla luciferase activity | Solubility [10]: better water solubility; also recorded: ample solubility in solution | HSQC peak intensity changes [11]: minor intensity reductions for a number of residues
